Data on 20 compounds can be found in ChEMBL document CHEMBL4680065, “Pharmacophore-based screening of diamidine small molecule inhibitors for protein arginine methyltransferases” (RSC Med Chem, 2021).

The target of assay [1] is Protein arginine N-methyltransferase 1 (Homo sapiens, UniProt Q99873). The assay can be described thus: Inhibition of recombinant human His-tagged PRMT1 expressed in Escherichia coli BL21 (DE3) using biotin-labeled histone H4-20 as substrate incubated for 8 mins in presence of [3H]-SAM cofactor by scintillation proximity assay.
Chain of Protein arginine N-methyltransferase 1 (Q99873 whole entry): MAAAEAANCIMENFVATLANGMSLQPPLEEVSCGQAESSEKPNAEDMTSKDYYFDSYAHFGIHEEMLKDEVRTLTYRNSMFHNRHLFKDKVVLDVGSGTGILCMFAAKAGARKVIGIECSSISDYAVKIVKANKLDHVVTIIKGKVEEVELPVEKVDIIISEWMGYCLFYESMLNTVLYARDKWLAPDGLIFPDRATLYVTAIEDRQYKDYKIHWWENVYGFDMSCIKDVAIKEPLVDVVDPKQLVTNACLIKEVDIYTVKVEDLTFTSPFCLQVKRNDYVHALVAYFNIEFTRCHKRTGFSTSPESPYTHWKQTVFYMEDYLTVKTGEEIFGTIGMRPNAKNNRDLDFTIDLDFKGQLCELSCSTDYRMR
The target in assay [2] is Protein arginine N-methyltransferase 8 (Homo sapiens, UniProt Q9NR22). The assay can be described thus: Inhibition of recombinant His-tagged human PRMT8 expressed in Escherichia coli BL21 (DE3) using biotin-labeled histone H4-20 peptide as substrate incubated for 8 mins in presence of [3H]-SAM cofactor by scintillation proximity assay. The procedure, abridged: (§1)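 The inhibitor was serially diluted and added to the enzyme, [3H]-SAM and substrate mixture, and methylated substrate was quantified by scintillation proximity assay. Reactions were held at initial rate, with yield under 10% and substrate near Km. PRMT3, PRMT8 and G9a were His-tagged human proteins, and PRMT7 was GST-tagged, all expressed in E. coli and affinity-purified.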
Chain of Protein arginine N-methyltransferase 8 (Q9NR22 whole entry): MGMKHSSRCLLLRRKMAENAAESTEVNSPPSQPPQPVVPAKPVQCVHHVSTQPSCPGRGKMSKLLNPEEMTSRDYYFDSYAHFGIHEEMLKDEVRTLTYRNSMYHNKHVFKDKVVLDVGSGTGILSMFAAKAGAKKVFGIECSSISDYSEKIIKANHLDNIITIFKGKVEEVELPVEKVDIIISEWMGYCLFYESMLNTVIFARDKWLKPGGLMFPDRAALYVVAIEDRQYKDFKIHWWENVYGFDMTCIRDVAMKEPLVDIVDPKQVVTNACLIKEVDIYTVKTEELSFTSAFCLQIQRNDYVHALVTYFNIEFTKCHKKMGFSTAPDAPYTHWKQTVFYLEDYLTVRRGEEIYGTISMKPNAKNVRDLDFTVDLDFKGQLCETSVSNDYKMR
Background: In a scintillation proximity assay essentially only radioactivity close to the scintillant gives light.

The target of assay [3] is PRMT5/MEP50 complex (Homo sapiens, UniProt O14744). The assay can be described thus: Inhibition of PRMT5/MEP50 (unknown origin) using biotin-labeled histone H4-20 peptide as substrate incubated for 8 mins in presence of [3H]-SAM cofactor by scintillation proximity assay. The assay is classed as protein-complex assay. The procedure, abridged: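 Part of a methyltransferase selectivity panel. Test compound was serially diluted into a mixture of enzyme, [3H]-SAM cofactor and substrate. Methylated substrate was quantified by scintillation proximity assay. Reactions were held at initial-rate conditions with substrate turnover under 10%, and substrate concentrations were near Km.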
Chain of PRMT5/MEP50 complex (O14744 whole entry): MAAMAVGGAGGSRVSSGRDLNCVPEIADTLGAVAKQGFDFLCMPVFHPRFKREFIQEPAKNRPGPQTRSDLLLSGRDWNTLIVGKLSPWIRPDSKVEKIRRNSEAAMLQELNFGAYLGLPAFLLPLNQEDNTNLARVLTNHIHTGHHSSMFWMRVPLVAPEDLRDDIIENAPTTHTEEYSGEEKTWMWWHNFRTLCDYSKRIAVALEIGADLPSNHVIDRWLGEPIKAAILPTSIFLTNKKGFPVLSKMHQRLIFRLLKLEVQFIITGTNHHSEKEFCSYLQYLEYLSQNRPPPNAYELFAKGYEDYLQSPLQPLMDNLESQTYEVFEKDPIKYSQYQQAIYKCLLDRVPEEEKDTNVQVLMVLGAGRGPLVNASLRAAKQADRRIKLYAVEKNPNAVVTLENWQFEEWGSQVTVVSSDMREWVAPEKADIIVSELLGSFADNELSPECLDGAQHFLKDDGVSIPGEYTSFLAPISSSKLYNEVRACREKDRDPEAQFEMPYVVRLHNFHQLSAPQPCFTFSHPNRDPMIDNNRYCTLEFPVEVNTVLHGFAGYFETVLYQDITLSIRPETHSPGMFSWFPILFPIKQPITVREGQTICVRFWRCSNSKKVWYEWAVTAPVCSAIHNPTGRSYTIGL
Chain of PRMT5/MEP50 complex (Q9BQA1 whole entry, further chain): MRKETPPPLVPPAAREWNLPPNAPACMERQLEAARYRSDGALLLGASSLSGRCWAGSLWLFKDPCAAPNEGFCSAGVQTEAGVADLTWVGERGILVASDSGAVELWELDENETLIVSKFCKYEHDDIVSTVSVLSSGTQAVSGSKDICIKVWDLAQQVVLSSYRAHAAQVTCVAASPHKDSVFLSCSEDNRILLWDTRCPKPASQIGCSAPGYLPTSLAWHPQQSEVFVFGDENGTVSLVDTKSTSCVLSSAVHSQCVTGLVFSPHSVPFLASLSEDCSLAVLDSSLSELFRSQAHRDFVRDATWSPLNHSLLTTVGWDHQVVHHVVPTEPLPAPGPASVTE

The target in assay [4] is Protein arginine N-methyltransferase 3 (Homo sapiens, UniProt O60678). The assay can be described thus: Inhibition of recombinant human His-tagged PRMT3 expressed in Escherichia coli BL21 (DE3) using biotin-labeled SMD1 as substrate incubated for 10 mins in presence of [3H]-SAM cofactor by scintillation proximity assay. The procedure, abridged: as §1
Chain of Protein arginine N-methyltransferase 3 (O60678 whole entry): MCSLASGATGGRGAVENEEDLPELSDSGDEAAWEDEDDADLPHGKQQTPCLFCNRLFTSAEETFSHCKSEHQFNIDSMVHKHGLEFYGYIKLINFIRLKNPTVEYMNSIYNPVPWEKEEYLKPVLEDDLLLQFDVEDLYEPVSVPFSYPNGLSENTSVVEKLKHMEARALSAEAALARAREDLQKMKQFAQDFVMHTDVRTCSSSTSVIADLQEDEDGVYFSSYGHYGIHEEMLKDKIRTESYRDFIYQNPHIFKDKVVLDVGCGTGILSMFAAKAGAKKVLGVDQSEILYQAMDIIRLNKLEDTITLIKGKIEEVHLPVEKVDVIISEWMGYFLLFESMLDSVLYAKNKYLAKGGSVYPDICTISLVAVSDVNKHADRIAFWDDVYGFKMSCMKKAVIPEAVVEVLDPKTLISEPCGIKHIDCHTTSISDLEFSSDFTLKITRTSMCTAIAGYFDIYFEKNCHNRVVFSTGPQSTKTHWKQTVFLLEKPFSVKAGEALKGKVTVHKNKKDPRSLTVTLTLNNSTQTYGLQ
Assay [5] concerns the target T1, Histone-arginine methyltransferase CARM1 (Homo sapiens, UniProt Q86X55).
T1 sequence (Q86X55 whole entry): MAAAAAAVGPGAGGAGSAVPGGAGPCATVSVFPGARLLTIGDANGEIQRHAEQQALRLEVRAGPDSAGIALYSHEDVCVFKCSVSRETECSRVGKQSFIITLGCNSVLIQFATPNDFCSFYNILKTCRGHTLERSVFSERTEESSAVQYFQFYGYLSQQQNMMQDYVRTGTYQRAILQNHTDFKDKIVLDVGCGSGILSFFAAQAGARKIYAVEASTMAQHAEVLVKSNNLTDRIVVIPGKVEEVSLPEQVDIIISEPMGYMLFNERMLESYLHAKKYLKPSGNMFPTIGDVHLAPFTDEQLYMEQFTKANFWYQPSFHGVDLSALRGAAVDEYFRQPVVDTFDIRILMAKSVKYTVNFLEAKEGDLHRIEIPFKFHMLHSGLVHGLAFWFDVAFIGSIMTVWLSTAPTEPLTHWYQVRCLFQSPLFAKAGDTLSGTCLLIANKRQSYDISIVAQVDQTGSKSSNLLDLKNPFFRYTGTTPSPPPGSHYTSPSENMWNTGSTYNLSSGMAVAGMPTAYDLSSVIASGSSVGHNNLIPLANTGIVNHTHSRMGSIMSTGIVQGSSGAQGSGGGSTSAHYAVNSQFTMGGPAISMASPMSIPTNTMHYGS
Description: Inhibition of recombinant GST-tagged CARM1 (unknown origin) expressed in Escherichia coli using […] incubated for 120 mins in presence of [3H]-SAM cofactor by radioactive filter plate assay.

In assay [6] the target is T2, Protein arginine N-methyltransferase 7 (Homo sapiens, UniProt Q9NVM4).
T2 sequence (Q9NVM4 whole entry): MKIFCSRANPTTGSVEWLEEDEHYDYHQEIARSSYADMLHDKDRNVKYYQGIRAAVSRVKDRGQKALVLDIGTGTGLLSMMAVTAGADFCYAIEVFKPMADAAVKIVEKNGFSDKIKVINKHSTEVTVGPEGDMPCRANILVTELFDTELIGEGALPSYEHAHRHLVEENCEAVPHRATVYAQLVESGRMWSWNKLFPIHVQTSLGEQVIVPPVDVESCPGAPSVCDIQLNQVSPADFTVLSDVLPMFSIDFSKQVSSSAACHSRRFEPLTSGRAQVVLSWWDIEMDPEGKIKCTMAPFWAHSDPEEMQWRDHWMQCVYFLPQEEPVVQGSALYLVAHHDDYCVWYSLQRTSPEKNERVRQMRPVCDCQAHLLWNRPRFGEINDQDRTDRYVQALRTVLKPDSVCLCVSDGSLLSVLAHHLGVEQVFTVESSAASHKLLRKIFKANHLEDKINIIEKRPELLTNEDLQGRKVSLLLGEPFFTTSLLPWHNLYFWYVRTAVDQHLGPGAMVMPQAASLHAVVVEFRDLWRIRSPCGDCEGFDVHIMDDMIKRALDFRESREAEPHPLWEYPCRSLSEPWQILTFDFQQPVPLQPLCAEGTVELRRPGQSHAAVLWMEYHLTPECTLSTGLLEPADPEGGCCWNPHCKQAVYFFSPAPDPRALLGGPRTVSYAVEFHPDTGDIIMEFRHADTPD
Description: Inhibition of recombinant GST-tagged PRMT7 (unknown origin) expressed in Escherichia coli using biotin-labeled SMD1 as substrate incubated for 120 mins in presence of [3H]-SAM cofactor by scintillation proximity assay. In short, it runs like this:
as §1

For assay [7], the target named is T3, Histone-lysine N-methyltransferase EHMT2 (Homo sapiens, UniProt Q96KQ7).
T3 sequence (Q96KQ7 whole entry): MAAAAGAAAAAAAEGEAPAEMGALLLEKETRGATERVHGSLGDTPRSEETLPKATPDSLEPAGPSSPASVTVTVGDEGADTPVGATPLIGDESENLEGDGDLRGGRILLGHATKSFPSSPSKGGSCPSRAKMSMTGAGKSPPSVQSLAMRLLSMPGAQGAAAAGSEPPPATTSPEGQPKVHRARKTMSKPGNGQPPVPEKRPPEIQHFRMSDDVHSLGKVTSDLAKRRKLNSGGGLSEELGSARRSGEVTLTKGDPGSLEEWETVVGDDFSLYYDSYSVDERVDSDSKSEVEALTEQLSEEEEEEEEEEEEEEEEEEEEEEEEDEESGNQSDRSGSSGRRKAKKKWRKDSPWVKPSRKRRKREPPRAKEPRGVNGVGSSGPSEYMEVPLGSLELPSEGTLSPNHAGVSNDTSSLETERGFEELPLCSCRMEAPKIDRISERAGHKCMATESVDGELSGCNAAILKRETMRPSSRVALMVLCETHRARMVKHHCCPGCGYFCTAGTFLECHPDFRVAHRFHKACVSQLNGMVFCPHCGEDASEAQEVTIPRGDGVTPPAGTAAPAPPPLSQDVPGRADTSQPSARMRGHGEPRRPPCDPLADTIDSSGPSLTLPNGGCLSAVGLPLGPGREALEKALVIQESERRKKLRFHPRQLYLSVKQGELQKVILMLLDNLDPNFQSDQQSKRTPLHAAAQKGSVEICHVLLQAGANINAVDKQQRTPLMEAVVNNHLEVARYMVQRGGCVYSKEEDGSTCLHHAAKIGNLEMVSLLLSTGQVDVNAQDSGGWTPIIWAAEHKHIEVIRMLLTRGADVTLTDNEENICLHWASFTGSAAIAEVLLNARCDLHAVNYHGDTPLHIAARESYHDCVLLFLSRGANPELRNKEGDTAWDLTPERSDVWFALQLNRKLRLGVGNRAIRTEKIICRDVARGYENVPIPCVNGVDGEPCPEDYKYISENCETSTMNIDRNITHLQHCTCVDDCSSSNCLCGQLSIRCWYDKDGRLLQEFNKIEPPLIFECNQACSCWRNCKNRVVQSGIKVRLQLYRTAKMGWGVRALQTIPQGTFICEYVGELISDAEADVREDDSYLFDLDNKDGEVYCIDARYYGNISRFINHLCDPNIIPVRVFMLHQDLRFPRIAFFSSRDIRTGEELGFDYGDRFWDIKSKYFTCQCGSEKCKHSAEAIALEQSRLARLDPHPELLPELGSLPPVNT
The assay can be described thus: Inhibition of recombinant His-tagged human G9a expressed in Escherichia coli BL21 (DE3) using biotin-labeled histone H3-20 peptide as substrate incubated for 30 mins in presence of [3H]-SAM cofactor by scintillation proximity assay. In short, it runs like this: as §1

The target in assay [8] is Protein arginine N-methyltransferase 6 (Homo sapiens, UniProt Q96LA8). The assay can be described thus: Inhibition of PRMT6 (unknown origin) using biotin-labeled SMD1 as substrate incubated for 30 mins in presence of [3H]-SAM cofactor by scintillation proximity assay.
Chain of Protein arginine N-methyltransferase 6 (Q96LA8 whole entry): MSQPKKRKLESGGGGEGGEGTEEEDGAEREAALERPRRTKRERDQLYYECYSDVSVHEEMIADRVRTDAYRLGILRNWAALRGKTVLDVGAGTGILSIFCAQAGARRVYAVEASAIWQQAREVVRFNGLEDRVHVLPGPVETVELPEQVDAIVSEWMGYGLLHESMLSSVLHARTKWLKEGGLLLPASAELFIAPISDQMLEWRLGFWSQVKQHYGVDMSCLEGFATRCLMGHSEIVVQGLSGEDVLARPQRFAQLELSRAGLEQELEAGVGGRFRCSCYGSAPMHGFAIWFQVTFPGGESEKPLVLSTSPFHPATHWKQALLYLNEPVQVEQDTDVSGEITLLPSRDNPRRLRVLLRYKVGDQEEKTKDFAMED

A word on the IC50: it is the midpoint of a concentration-inhibition curve. Regarding `C(=C/c1cc2ccc(C3=NCCN3)cc2o1)/c1cc2ccc(C3=NCCN3)cc2[nH]1`, in assay [1], the IC50 worked out at 7.6 µM.

For the compound `c1cc2cc(-c3ccc4oc(C5=NCCN5)cc4c3)[nH]c2cc1C1=NCCN1`, the 50% inhibitory concentration (IC50) in assay [2] is 60.1 µM; in assay [3], > 500 µM; in assay [4] it was 19 µM; in assay [5], 155 µM; in assay [6] it was 248 µM; in assay [7], 39.7 µM. Also, the concentration for half-maximal inhibition (IC50) in assay [8] was 12.9 µM.

For the compound `N=C(N)c1ccc2cc(CCc3cc4ccc(C(=N)N)cc4o3)[nH]c2c1`, the half-maximal inhibitory concentration (IC50) in assay [1] is > 10 µM.

For `CNC(=N)N/N=C(/C)c1ccc2oc3ccc(/C(C)=N/NC(=N)NC)cc3c2c1`, the IC50 was determined as 17.6 µM in assay [2]; 18.9 µM in assay [3]; 8.2 µM in assay [4]; 6.9 µM in assay [1]; 15.5 µM in assay [5]; 23.3 µM in assay [6]. Besides, the IC50 is 4.7 µM in assay [7] and 6.01 µM in assay [8].

Consider `N=C(N)c1ccc2[nH]c(/C=C/c3cc4cc(C(=N)N)ccc4o3)cc2c1`, for which the half-maximal inhibitory concentration (IC50) in assay [1] amounted to 7.7 µM.

With `N=C(N)c1ccc(NC(=O)c2cc3cc(C(=N)N)ccc3o2)cc1`, the half-maximal inhibitory concentration (IC50) in assay [1] was > 100 µM.

With `N=C(N)c1ccc2[nH]c(/C=C/c3cc4ccc(C(=N)N)cc4o3)cc2c1`, the IC50 in assay [1] was 7.5 µM.

Turning to `C(=C\c1cc2ccc(C3=NCCN3)cc2[nH]1)/c1ccc(Oc2ccc(C3=NCCN3)cc2)cc1`, in assay [1], the IC50 came out at 16.3 µM.

For `N=C(N)c1ccc(NC(=O)c2cc3ccc(C(=N)N)cc3o2)cc1`, the half-inhibitory concentration (IC50) in assay [1] was > 100 µM.

Consider `N=C(N)c1ccc(-c2ccc(-c3ccc(C(=N)N)cc3)o2)cc1` [FURAMIDINE], for which, in assay [1], the half-inhibitory concentration (IC50) turned out to be 8.9 µM.

Regarding `C(=C/c1cc2ccc(C3=NCCN3)cc2o1)/c1cc2cc(C3=NCCN3)ccc2[nH]1`, in assay [1], the IC50 stood at 7.9 µM.

In the case of `C(=C\c1cc2ccc(C3=NCCN3)cc2[nH]1)/c1cc2ccc(C3=NCCN3)cc2[nH]1`, the concentration for half-maximal inhibition (IC50) in assay [1] is 6.2 µM.

Consider `N=C(N)c1ccc2sc(/C=C/c3cc4ccc(C(=N)N)cc4o3)cc2c1`, for which, in assay [1], the IC50 was 16.5 µM.

As to `O=C(Nc1ccc(C2=NCCN2)cc1)c1cc2ccc(C3=NCCN3)cc2o1`, the concentration for half-maximal inhibition (IC50) in assay [1] was > 100 µM.

Consider `Nc1nc(N)c2nc3c(ccc4ccccc43)nc2n1`, for which the concentration for half-maximal inhibition (IC50) in assay [2] turned out to be 167 µM; in assay [3], 62.1 µM; in assay [4], 55.7 µM; in assay [5], 9.1 µM; in assay [6], 126 µM; in assay [7] it was 81.5 µM. For the same compound, the IC50 in assay [8] stood at 62.9 µM.

Consider `O=C(Nc1ccc(C2=NCCN2)cc1)c1cc2cc(C3=NCCN3)ccc2o1`, for which the IC50 in assay [1] was > 100 µM.

For `C1=C(/C=C/c2ccc3cc(C4=NCCN4)[nH]c3c2)Cc2cc(C3=NCCN3)ccc21`, in assay [1], the IC50 was determined as 5 µM.

In the case of `N=C(N)c1ccc2cc(/C=C/c3cc4ccc(C(=N)N)cc4o3)[nH]c2c1`, the 50% inhibitory concentration (IC50) in assay [1] was found to be 2.4 µM.

`CNCC(=O)NC1=CC2C(=O)c3ccc(NC(=O)CNC)cc3C(=O)C2C=C1` (stereo not given): the concentration for half-maximal inhibition (IC50) in assay [2] is 43.7 µM; in assay [3] it was > 500 µM; in assay [4], 11.6 µM; in assay [5] it was 12.4 µM; in assay [6], 288 µM; in assay [7], > 1000 µM. In assay [8], the IC50 was 84.5 µM.

On to `N=C(N)c1ccc(/C=C/c2cc3cc(C(=N)N)ccc3o2)cc1`, for which the concentration for half-maximal inhibition (IC50) in assay [1] was 10 µM.
